Compound activity deposited in PubChem BioAssay by The Scripps Research Institute Molecular Screening Center.
Sampled rows, rich in hits. Any-hit rate of the full collection: about 3.1%.
OX1R antag-1: blocks the human orexin 1 receptor | inhibition, % at 6.6 µM | 1.8% of 330,000 active | AID 485270 | OX1R-expressing cells, FRET antagonist read-out; in the data active = inhibition mostly above about 38%, no sharp cut-off; inactive = mostly below about 40%
Target sequence (O43613 whole entry, looked up): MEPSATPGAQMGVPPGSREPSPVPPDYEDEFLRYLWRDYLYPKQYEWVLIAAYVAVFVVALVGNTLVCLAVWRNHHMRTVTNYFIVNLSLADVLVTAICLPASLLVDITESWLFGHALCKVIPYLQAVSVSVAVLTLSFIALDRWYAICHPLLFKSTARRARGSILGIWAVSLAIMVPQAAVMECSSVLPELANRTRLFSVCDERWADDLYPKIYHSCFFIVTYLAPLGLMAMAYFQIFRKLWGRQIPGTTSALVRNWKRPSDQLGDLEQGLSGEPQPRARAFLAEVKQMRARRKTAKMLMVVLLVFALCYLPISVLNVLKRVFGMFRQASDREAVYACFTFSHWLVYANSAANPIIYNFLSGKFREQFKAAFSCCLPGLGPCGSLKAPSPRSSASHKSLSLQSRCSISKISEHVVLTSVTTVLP
GalR3 antag: blocks the human galanin receptor 3; O60755; AID 651719; HEK293 GalR3-CNG cAMP membrane potential fluorescence; galR3 body fused to GalR1 C-terminus; inhibition, % at 3 µM; 0.44% of 360,000 active;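 active = inhibition above the screen-wide average plus 3 SD, cut at about 13% in these data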;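 note: forskolin and galanin both at EC90 stimulate the cells; cAMP rise reported by CNG channel membrane potential dye signal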
OX1R antag-2: blocks the human orexin 1 receptor | O43613 | CHO/OX1R cells, Fluo-8 calcium fluorescence, orexin A | inhibition, % at 5 µM | 0.43% of 330,000 active;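 active = inhibition above its plate's threshold, mean inhibition of all tested compounds on the plate plus 3 SD, cut at about 37% in these data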
GPR7 antagonist: blocks human GPR7 receptor signaling; GPR7-expressing cells, fluorescence antagonist assay; AID 1861; 1.1% of 290,000 active; inhibition, % at 4.4 µM; P48145; in the data active = inhibition above about 16%, passing the limit was not always enough;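 note: cells stimulated with the agonist NPW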
CHO parental Ca: counter-screen: ATP calcium response change in parental CHO cells; parental CHO-K1, ATP-induced calcium, Fluo-8 fluorescence; inhibition, % at 5.6 µM; 0.63% of 330,000 active; AID 463079;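 active = inhibition above that plate's mean sample inhibition plus 3 SD, cut at about 26% in these data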
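Material: Parental CHO cells | Reagent: ATP | Compound dosing: Single nominal dose of 5.6 µM per compound | Detection: Intracellular calcium via Fluo-8 no-wash fluorescent dye | Read-out: % inhibition of ATP-induced calcium mobilization | Benchmarks: Low control ATP plus DMSO, high control DMSO only | Replicates: Singlicate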
OX1R HTRF confirm: confirmation of human orexin 1 receptor antagonists, HTRF format; 49% of 1,800 active; inhibition, % at 6.6 µM; AID 492964; shares compounds with OX1R antag-1; OX1R-expressing cells, HTRF antagonist assay; in the data active = inhibition above about 55%;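 note: CHO cells expressing OX1R stimulated with orexin A at about EC80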
CHO-K1 HTRF cnt: signal in parental CHO-K1 cells, OX1R antagonist counter-screen; shares compounds with OX1R antag-1; HTRF counterscreen; inhibition, % at 6.6 µM; 48% of 1,800 active; in the data active = inhibition above about 17%
Numbers stand for hits.

Nc1ccc2ccccc2c1N=Nc1ccccc1 was read as GalR3 antag inactive.
Screening O=C(Nc1cc(S(=O)(=O)N2CCCCC2)ccc1O)c1ccccc1NS(=O)(=O)c1ccc(F)c(F)c1 returned OX1R antag-1 82.9, GalR3 antag inactive, OX1R antag-2 inactive, GPR7 antagonist inactive, CHO parental Ca inactive, OX1R HTRF confirm inactive and CHO-K1 HTRF cnt inactive.
`CCc1c(-c2cccc(F)c2)ncn1CCc1ccccc1OC` gave GalR3 antag inactive.
`Cc1ccc(C(=O)/C=C2\NCCNC2=O)cc1` gave OX1R antag-1 inactive, GalR3 antag inactive, OX1R antag-2 inactive, GPR7 antagonist inactive and CHO parental Ca inactive.
CCOC(=O)c1c(C)oc2c1c1c(c3ccccc32)OCN(Cc2ccccn2)C1 was read as OX1R antag-1 83.9, GalR3 antag inactive, OX1R antag-2 inactive, GPR7 antagonist inactive, CHO parental Ca inactive, OX1R HTRF confirm inactive and CHO-K1 HTRF cnt inactive.
Screening Nc1nnc(-c2cc3ccccc3oc2=O)s1 returned OX1R antag-1 151.6, GalR3 antag inactive, OX1R antag-2 inactive, GPR7 antagonist inactive, CHO parental Ca inactive, OX1R HTRF confirm inactive and CHO-K1 HTRF cnt 50.0.
`CCCS(=O)(=O)NC(=O)C1(C)CCCN(C(=O)c2c(C)noc2C)C1` (configuration not stated) gave GalR3 antag inactive.
`CNc1ccc(-c2ccccc2OC)cn1` gave GalR3 antag inactive.
For COc1c(C)cc(C(=O)C2CCCN(C(=O)c3cccc(F)c3)C2)cc1C (configuration not stated) the results were OX1R antag-1 106, GalR3 antag inactive, OX1R antag-2 inactive, GPR7 antagonist inactive, CHO parental Ca inactive, OX1R HTRF confirm 88 and CHO-K1 HTRF cnt inactive.
Screening O=[N+]([O-])c1ccc2c(c1)nc1n2CCN(CC2CCCO2)C1 (configuration not stated) returned OX1R antag-1 81, GalR3 antag inactive, OX1R antag-2 inactive, GPR7 antagonist inactive, CHO parental Ca inactive, OX1R HTRF confirm inactive and CHO-K1 HTRF cnt 27.
Screening C=CCNc1nc2cc(-c3ccccc3OC)sc2c(=O)n1C returned GalR3 antag inactive.
CCOC(=O)c1cccc(NC(=O)CCCn2c(=O)c3cccn3c3cccnc32)c1 was read as OX1R antag-1 80.2, GalR3 antag inactive, OX1R antag-2 inactive, GPR7 antagonist inactive, CHO parental Ca inactive, OX1R HTRF confirm 80.5 and CHO-K1 HTRF cnt inactive.
Cc1cc(C)n(Cc2ccc(Cl)nc2)n1 was read as OX1R antag-1 inactive, GalR3 antag inactive, OX1R antag-2 inactive, GPR7 antagonist inactive and CHO parental Ca inactive.
Screening CC(CC1C(C#N)=C(N)SC(N)=C1C#N)c1ccccc1 (configuration not stated) returned OX1R antag-1 87.7, GalR3 antag inactive, OX1R antag-2 inactive, GPR7 antagonist inactive, CHO parental Ca inactive, OX1R HTRF confirm inactive and CHO-K1 HTRF cnt inactive.
For Cc1ccnc(Sc2ccc([N+](=O)[O-])cn2)n1 the results were OX1R antag-1 77.1, GalR3 antag inactive, OX1R antag-2 inactive, GPR7 antagonist inactive, CHO parental Ca inactive, OX1R HTRF confirm 70.8 and CHO-K1 HTRF cnt 70.8.
CC(OC(=O)c1ccc(Cl)c([N+](=O)[O-])c1)C(=O)N1CCN(Cc2ccccc2)CC1 (configuration not stated) was read as OX1R antag-1 inactive, GalR3 antag inactive, OX1R antag-2 inactive and CHO parental Ca inactive.
Screening COc1cccc(C(=O)N(Cc2cc3cc(C)ccc3[nH]c2=O)C(C)C)c1 returned OX1R antag-1 77, GalR3 antag inactive, OX1R antag-2 inactive, GPR7 antagonist inactive, CHO parental Ca inactive, OX1R HTRF confirm 68 and CHO-K1 HTRF cnt inactive.
Screening CCc1cccc(CC)c1NC(=O)CN(CC(=O)O)CC(=O)O returned OX1R antag-1 inactive, GalR3 antag inactive, OX1R antag-2 inactive and CHO parental Ca inactive.
For CSc1cccc(NC(=S)NCCCN2CCN(c3ccc(F)cc3)CC2)c1 the results were OX1R antag-1 inactive, GalR3 antag inactive, OX1R antag-2 inactive, GPR7 antagonist inactive and CHO parental Ca inactive.
Screening CCN(CC)C(=O)C1=C(C)N(CCCOC)C(=O)C(CC(=O)NC2CC2)C1 (configuration not stated) returned GalR3 antag inactive.
Screening CCn1c2ccccc2c2cc(NC(=O)c3ccco3)ccc21 returned OX1R antag-1 77.2, GalR3 antag inactive, OX1R antag-2 inactive, GPR7 antagonist inactive, CHO parental Ca inactive, OX1R HTRF confirm inactive and CHO-K1 HTRF cnt inactive.
CCOC(=O)c1cc(NC(=O)Nc2ccccc2Cl)c(C)nc1C was read as OX1R antag-1 inactive, GalR3 antag inactive, OX1R antag-2 inactive, GPR7 antagonist inactive and CHO parental Ca inactive.
Fc1ccc(/C=N/NC(=S)Nc2cccnc2)cc1F was read as OX1R antag-1 inactive, GalR3 antag inactive, OX1R antag-2 inactive, GPR7 antagonist inactive and CHO parental Ca inactive.
Cc1cccn2cc(-c3ccccc3)nc12 was read as OX1R antag-1 inactive, GalR3 antag inactive, OX1R antag-2 inactive, GPR7 antagonist inactive and CHO parental Ca inactive.
`Cn1c(=O)c2nc3ccccc3nc2n(C)c1=O` gave OX1R antag-1 159.7, GalR3 antag inactive, OX1R antag-2 inactive, GPR7 antagonist inactive, CHO parental Ca inactive, OX1R HTRF confirm 92.3 and CHO-K1 HTRF cnt 95.3.
For O=C(CCCN1C(=O)c2cccc3cccc(c23)C1=O)NC1CCS(=O)(=O)C1 (configuration not stated) the results were OX1R antag-1 84.8, GalR3 antag inactive, OX1R antag-2 inactive, GPR7 antagonist inactive, CHO parental Ca inactive, OX1R HTRF confirm inactive and CHO-K1 HTRF cnt 49.7.
Screening CN(C)CCOC(=O)NC12CC3CC(CC(C3)C1)C2 returned OX1R antag-1 inactive, GalR3 antag inactive, OX1R antag-2 inactive, GPR7 antagonist inactive and CHO parental Ca inactive.
`CCOC(=O)C1CCCN(C(=O)Cc2ccc(OC)c(OC)c2)CC1` (configuration not stated) gave GalR3 antag inactive.
Screening NCCCC[C@@H]1NC(=O)c2cc([N+](=O)[O-])cc(I)c2SC[C@@H](C(=O)NCC(N)=O)NC(=O)CNC1=O returned OX1R antag-1 87, OX1R antag-2 inactive, GPR7 antagonist inactive, CHO parental Ca inactive, OX1R HTRF confirm inactive and CHO-K1 HTRF cnt 56.
For COc1ccc(CCNC(=O)Nc2cccc([N+](=O)[O-])c2)cc1 the results were OX1R antag-1 inactive, GalR3 antag inactive, OX1R antag-2 inactive, GPR7 antagonist inactive and CHO parental Ca inactive.
Cc1ccc2nc(-c3ccc(C#N)cc3)c(Cc3cccc(F)c3)n2c1 was read as GalR3 antag inactive.
O=Nc1c(-c2ccccc2)cc2ccccn12 was read as OX1R antag-1 153, GalR3 antag inactive, OX1R antag-2 inactive, GPR7 antagonist inactive, CHO parental Ca inactive, OX1R HTRF confirm 64 and CHO-K1 HTRF cnt 86.
